From PubChem BioAssay
This is a sample that favours compounds with a hit; in the whole collection about 2% have one here.
VIM-2 inhibitor – inhibitors of Pseudomonas aeruginosa VIM-2 metallo-beta-lactamase. purified VIM-2, nitrocefin hydrolysis, epi-absorbance fluorescence. inhibition, % at 5.6 µM. 290,000 compounds, 0.89% hits;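 active = inhibition above the mean of all tested compounds plus 3 SD, cutoff set per screening run, cut at about 7.5% in these data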;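 note: red hydrolysis product quenches plate fluorescence so inhibitors raise well fluorescence; 0% = enzyme with DMSO and 100% = DMSO without enzyme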
PvdQ inh – blocks Pseudomonas aeruginosa PvdQ acylase activity. purified PvdQ acylase, fluorescence plate reader. inhibition, % at 10 µM. 340,000 compounds, 0.063% hits; in the data active = inhibition above about 30%, passing the limit was not always enough;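 note: 0% = vehicle neutral wells and 100% = reference inhibitor wells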
PLC-beta3 inh – PLC-beta3 (human) inhibition, primary screen. Q01970. Purified PLC-beta3, fluorogenic substrate, fluorescence. inhibition, % at 12.2 µM. 370,000 compounds, 0.18% hits; in the data active = inhibition above about 11%;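 note: 0% = median of compound wells on plate and 100% = full blocker control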
Target sequence (Q01970 whole entry, looked up): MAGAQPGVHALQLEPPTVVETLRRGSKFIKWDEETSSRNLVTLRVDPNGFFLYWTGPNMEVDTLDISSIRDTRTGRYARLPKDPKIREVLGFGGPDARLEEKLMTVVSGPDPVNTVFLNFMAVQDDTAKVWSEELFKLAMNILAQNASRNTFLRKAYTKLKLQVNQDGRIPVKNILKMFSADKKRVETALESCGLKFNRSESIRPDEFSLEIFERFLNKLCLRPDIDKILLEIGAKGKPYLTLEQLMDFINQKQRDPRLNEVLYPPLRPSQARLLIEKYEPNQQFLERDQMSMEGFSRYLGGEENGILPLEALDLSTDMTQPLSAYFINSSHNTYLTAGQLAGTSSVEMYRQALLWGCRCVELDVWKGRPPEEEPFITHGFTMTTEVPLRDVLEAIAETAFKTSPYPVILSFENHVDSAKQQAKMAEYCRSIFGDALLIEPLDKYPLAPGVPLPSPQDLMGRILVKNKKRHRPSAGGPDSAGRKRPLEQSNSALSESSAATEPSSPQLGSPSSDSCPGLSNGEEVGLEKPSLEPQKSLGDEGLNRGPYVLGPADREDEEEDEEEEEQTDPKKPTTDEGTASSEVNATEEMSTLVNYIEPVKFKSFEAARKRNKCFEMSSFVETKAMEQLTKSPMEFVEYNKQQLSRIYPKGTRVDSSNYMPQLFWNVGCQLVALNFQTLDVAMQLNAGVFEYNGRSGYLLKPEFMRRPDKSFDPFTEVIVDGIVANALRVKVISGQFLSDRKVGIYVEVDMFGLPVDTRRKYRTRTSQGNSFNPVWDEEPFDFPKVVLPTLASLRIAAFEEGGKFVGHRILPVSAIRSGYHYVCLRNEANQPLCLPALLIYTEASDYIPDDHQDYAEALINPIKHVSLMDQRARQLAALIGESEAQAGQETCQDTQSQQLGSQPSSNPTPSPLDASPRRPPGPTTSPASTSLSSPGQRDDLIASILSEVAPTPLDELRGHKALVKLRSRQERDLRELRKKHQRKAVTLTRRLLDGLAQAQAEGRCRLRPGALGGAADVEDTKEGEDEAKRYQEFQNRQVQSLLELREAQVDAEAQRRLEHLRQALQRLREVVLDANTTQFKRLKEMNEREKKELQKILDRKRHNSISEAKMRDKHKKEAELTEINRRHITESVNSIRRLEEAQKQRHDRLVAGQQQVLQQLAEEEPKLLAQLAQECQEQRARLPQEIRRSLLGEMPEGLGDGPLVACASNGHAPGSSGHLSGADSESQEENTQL
IMP-1 inhibitor – blocks Pseudomonas aeruginosa IMP-1 metallo-beta-lactamase. purified IMP-1, nitrocefin hydrolysis, epi-absorbance fluorescence. 290,000 compounds, 0.45% hits. inhibition, % at 5.6 µM. AID 1556;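 active = inhibition above the mean plus 3 SD of all compounds in the same screening run, cut at about 4.5% in these data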;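 note: 0% = IMP-1 with DMSO and 100% = DMSO wells lacking enzyme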
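system = purified recombinant IMP-1 beta-lactamase | amount = 0.2 nM IMP-1, as dispensed | medium = HEPES buffer pH 7.1 with ZnSO4 and Brij 35 | times = 25 °C, 15 min preincubation, 25 min reaction | detection = plate fluorescence quenching by hydrolysis product, ex 480/em 530 nm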
PLC-gamma1 inh – PLC-gamma1 (human) inhibition, primary screen | P19174 | 370,000 compounds, 0.84% hits | purified PLC-gamma1, fluorogenic substrate, fluorescence | AID 720700 | inhibition, % at 12.2 µM
PLCg1 ctr – inhibits human PLC-gamma1 in PLC-beta3 counter-screen | inhibition, % at 12.3 µM | purified PLC-gamma1, fluorogenic substrate, fluorescence | 3,300 compounds, 3.1% hits | shares compounds with PLC-gamma1 inh
PLCb3 confirm – human PLC-beta3 inhibition, confirmation; shares compounds with PLC-gamma1 inh; purified PLC-beta3, fluorogenic substrate fluorescence; inhibition, % at 12.3 µM; 3,300 compounds, 1% hits; AID 743261; in the data active = inhibition above about 11%
Starred values were filed as active, the others as inactive; i = inactive; . = no result given. Cut-off read from the data, not from the text of the source, unless noted: active = inhibition above about 9.5%; inactive = the rest.

SMILES | VIM-2 inhibitor | PvdQ inh | PLC-beta3 inh | IMP-1 inhibitor | PLC-gamma1 inh | PLCg1 ctr | PLCb3 confirm
CCOC(=O)c1c(C)[nH]c(C(=O)CN2C(=O)NC3(CCCC3)C2=O)c1C | -1 | 0 | 8 | -3 | 13* | -2 | 2
COc1cc(C(=O)Nc2nnc(SCC(=O)NCC3CCCO3)s2)cc(OC)c1OC (stereo unspecified) | 1 | -18 | -47 | 0 | -29 | . | .
COC(=O)[C@]12C[C@H](CC(=O)NCc3cccc4ccccc34)C(=O)N(Cc3ccc(Cl)cc3Cl)C1=C[C@H](C(C)C)O[C@@H]2C1CC1 | . | . | -1 | . | 0 | . | .
CC(C)(C)c1ccc(C(=O)Nc2cc(Cl)ccc2C(=O)O)cc1 | . | . | -7 | . | -4 | . | .
CCOc1cc(/C=C2/C(=O)N(c3ccccc3)N=C2C)ccc1OC(=O)c1ccco1 | 1 | -9 | 3 | -3 | 10* | -4 | -3
COc1ccc(S(=O)(=O)N2CCCCCC2)cc1C(=O)N(C)CC(=O)Nc1c(Cl)cccc1Cl | . | -17 | 2 | . | 9.7* | -2 | 3
CN(C)S(=O)(=O)n1cc(/C=C(\NC(=O)c2ccccc2Cl)C(=O)NCCN2CCOCC2)c2ccccc21 | -5 | -6 | -3 | -3 | 12* | 0 | 3
C=CCOc1ccc(CNn2c(C)n[nH]c2=S)cc1OC | -1 | -12 | 2 | 0 | -1 | . | .
O=C(CN1C(=O)C2CCCCN2C(=O)c2ccccc21)N1CCCC1 (stereo unspecified) | . | . | 0 | . | 1 | . | .
CC1(C(=O)NS(=O)(=O)c2cccc(F)c2)CCN1C(=O)c1cccc(F)c1 (stereo unspecified) | . | . | 6 | . | 6 | . | .
COc1ccc(NC(=O)N2CCCC2C(=O)Nc2cccc(C)c2C)cc1 (stereo unspecified) | -4 | -12 | 6 | -1 | 12* | -4 | -3
COc1cc(/C=C2/SC(=S)N(CCC(=O)N3CCN(C)CC3)C2=O)cc(OC)c1OC | . | . | -31 | . | -21 | . | .
CCCCn1c(-c2csc3c2CCCC3)n[nH]c1=S | -2 | . | -3 | -7 | 15* | -2 | -4
Nc1[nH]c(C(=O)c2ccccc2)c(-c2ccncc2)c1C(=O)NC1CC1 | . | . | 2 | . | 10* | -6 | -3
CC1CCCC(C)N1C(=O)COC(=O)COc1ccc(C#N)cc1 (stereo unspecified) | . | 0 | -4 | . | 11* | -2 | 2
CN(C)c1ccc(/C=C/C(=O)c2ccc(O)cc2)cc1 | . | 4 | i | . | i | . | .
C#CCNC(=O)C[C@H]1C[C@@]2(C(=O)OC)C(=C[C@H](C(C)C)O[C@@H]2C2CC2)N(CCCCCCCC)C1=O | . | . | 5 | . | 3 | . | .
Oc1ccc(C[C@H]2CNCCN2CCC23CC4CC(CC(C4)C2)C3)cc1 | . | 12 | 11* | . | 9.8* | -6 | -2
O=C(O)c1cc([N+](=O)[O-])ccc1-c1ccc([N+](=O)[O-])cc1C(=O)O | . | . | 12* | . | 20* | 4 | 2
CN(C)S(=O)(=O)n1cc(/C=C(\NC(=O)c2ccccc2Cl)C(=O)NCCCN2CCOCC2)c2ccccc21 | -1 | -10 | 1 | -2 | 4 | . | .
COc1cccc(/C=C2\Oc3cc(OC(=O)N4CCOCC4)ccc3C2=O)c1 | -3 | -3 | -16 | -3 | -10 | . | .
Cn1c(SCC(=O)N2CCOCC2)nnc1-c1ccccc1 | -2 | -5 | 12* | -6 | 9 | -4 | -2
COC(=O)[C@H](CC(C)C)N1Cc2nnn(Cc3ccc(C)cc3)c2-c2cc(F)ccc2S1(=O)=O | . | . | 0 | . | 6 | . | .
CC(COc1ccc(Cl)cc1)CN1CCC(C(O)(c2ccccc2)c2ccccc2)CC1 (stereo unspecified) | . | . | -2 | . | 3 | . | .
COc1ccc(OC)c(NC(=O)NCCc2c[nH]c3ccccc23)c1 | -3 | -12 | -1 | -3 | 12* | -6 | -4
SMILES | VIM-2 inhibitor | PvdQ inh | PLC-beta3 inh | IMP-1 inhibitor | PLC-gamma1 inh | PLCg1 ctr | PLCb3 confirm
Clc1ccc(Nc2c3c(nc4ncnn24)CCC3)cc1 | 2 | -9 | -14 | -4 | -1 | . | .
COc1ccc(OC)c(NC(=O)CCC(=O)Nc2nnc(C(C)C)s2)c1 | -1 | -5 | -2 | -4 | 12* | -8 | -4
CC(C)=CCN1CCN(Cc2cc(CC(C)C)n[nH]2)CC1CCO (stereo unspecified) | -1 | -10 | 0 | 0 | 9.6* | -1 | 0
COc1cccc(C(=O)NNC(=O)CCC(=O)O)c1 | -2 | 2 | -3 | -2 | 9.9* | -9 | -5
C#CCNC(=O)CSCc1nc(-c2ccc(OCC)cc2)oc1C | . | . | 1 | . | -1 | . | .
CN(/N=C/c1cc([N+](=O)[O-])ccc1O)c1ccccc1 | -2 | -2 | -1 | -3 | -2 | . | .
CCCN(C(=O)CCNC(=O)Cn1cnc2ccccc2c1=O)c1cccc(C)c1 | 0 | -12 | -3 | -4 | 11* | -4 | -4
CC1CCc2sc(C(=O)NCc3ccc(F)cc3)cc2C1 (stereo unspecified) | -2 | -6 | 4 | -4 | 4 | . | .
COc1ccc([N+](=O)[O-])c2c(=O)ccoc12 | -2 | -7 | 4 | -2 | 4 | . | .
COCc1[nH][nH]c(=O)c1C=Nc1ccc(OC(F)(F)F)cc1 | -2 | -5 | 11* | -1 | 2 | -4 | 0
CCOc1ccc(NC(=O)CN(C)C(=O)c2cc(C)oc2C)cc1OCC | . | -14 | -10 | . | 4 | . | .
COC(=O)[C@]12C[C@H](CC(=O)N3CCCCC3)C(=O)N(CCC3=CCCCC3)C1=C[C@H](C1CCCC1)O[C@@H]2C | . | . | -7 | . | 11* | 1 | -1
COc1ccc(N(C(=O)COc2ccccc2)C2C=CS(=O)(=O)C2)c(OC)c1 (stereo unspecified) | 2 | -12 | 5 | 1 | 14* | -5 | -2
CCOC(=O)COc1cc2c3c(c(=O)oc2cc1C)CCCC3 | 2 | -17 | -28 | 1 | -21 | . | .
CCC1CO/C(=C(\C(Cl)=C(Cl)Cl)[N+](=O)[O-])N1 (stereo unspecified) | -6 | 5 | 8 | -3 | 9.7* | 2 | 9
O=C1CCC[C@H]2C[C@H](NCc3ccccc3Cl)CC[C@]23CCCN13 | . | . | -2 | . | -3 | . | .
O=[N+]([O-])c1cccc2ccc(/C=C/c3cccc(Br)c3)nc12 | -3 | -14 | 11* | -2 | 9 | 0 | 1
CC12CCC(=O)N1C(C(=O)Nc1cc(S(=O)(=O)N3CCCCCC3)ccc1OCC(F)(F)F)CS2 (stereo unspecified) | 0 | -13 | -3 | -2 | 11* | -2 | 2
